In ChEMBL document CHEMBL4715745, “Synthesis and biological evaluation of novel FK228 analogues as potential isoform selective HDAC inhibitors” (Eur J Med Chem, 2016):
pIC50: −log10 of the molar value.

Columns and labels:
Histone deacetylase 1 = Histone deacetylase 1 (Homo sapiens, UniProt Q13547); experiment: Inhibition of human HDAC1 expressed in 293T cells using Ac-KGLGK(Ac)-MCA as substrate incubated for 30 mins in presence of 0.1 mM DTT by fluorescence plate reader assay; set-up: species or system HEK293T
Sequence of Histone deacetylase 1 (Q13547 whole entry): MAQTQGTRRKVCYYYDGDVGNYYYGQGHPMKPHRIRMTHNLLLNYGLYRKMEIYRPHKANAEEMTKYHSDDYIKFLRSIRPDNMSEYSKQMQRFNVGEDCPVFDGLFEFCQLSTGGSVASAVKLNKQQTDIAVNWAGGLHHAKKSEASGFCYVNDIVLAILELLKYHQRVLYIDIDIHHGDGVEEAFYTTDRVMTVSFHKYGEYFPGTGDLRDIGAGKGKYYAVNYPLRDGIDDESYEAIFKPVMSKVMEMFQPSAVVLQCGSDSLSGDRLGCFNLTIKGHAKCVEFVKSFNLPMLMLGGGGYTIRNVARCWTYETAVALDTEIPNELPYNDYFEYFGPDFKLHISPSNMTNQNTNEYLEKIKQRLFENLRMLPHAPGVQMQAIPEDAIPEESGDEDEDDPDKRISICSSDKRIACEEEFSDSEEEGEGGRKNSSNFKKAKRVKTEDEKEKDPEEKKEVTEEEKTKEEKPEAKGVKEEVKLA

[1] = target: T1, Protein deacetylase HDAC6 (Mus musculus, UniProt Q9Z2V5); experiment: Inhibition of mouse HDAC6 expressed in 293T cells using Ac-KGLGK(Ac)-MCA as substrate incubated for 30 mins in presence of 0.1 mM DTT by fluorescence plate reader assay; set-up: species or system HEK293T
T1 sequence (Q9Z2V5 whole entry): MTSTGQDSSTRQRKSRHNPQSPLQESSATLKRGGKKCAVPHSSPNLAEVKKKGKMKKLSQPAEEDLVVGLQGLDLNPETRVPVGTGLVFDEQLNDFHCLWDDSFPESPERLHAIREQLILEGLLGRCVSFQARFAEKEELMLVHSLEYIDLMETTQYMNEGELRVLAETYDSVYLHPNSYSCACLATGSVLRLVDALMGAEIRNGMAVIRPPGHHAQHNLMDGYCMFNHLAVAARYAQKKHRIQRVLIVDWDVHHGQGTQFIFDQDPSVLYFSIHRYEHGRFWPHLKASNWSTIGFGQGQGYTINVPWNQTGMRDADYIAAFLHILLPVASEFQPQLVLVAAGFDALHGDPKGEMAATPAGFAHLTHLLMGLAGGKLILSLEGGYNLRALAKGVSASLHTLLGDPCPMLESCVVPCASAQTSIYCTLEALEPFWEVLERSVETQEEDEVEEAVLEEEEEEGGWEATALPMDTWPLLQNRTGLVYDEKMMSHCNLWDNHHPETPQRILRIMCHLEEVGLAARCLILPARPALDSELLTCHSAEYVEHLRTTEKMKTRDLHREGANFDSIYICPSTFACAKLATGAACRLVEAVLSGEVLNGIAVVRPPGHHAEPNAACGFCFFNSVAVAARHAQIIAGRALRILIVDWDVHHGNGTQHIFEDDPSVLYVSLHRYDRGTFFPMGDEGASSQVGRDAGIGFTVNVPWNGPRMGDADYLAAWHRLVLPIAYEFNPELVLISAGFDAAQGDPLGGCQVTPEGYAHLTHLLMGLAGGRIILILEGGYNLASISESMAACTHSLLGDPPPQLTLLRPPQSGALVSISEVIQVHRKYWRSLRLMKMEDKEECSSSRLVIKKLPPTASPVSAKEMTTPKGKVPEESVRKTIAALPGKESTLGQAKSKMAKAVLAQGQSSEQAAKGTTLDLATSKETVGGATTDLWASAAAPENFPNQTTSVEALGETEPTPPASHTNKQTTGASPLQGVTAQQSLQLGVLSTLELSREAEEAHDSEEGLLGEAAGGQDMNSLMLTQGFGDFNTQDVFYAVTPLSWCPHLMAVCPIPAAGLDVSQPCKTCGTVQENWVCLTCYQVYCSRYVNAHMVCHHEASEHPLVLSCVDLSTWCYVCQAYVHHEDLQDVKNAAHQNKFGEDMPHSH
Outline: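 HDAC enzyme assay run in the presence of 0.1 mM dithiothreitol (DTT); IC₅₀ determined.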

[2] = Selectivity index, ratio of IC50 for mouse HDAC6 expressed in 293T cells to IC50 for human HDAC1 expressed in 293T cells using Ac-KGLGK(Ac)-MCA as substrate incubated for 30 mins in presence of 0.1 mM DTT by fluorescence plate reader assay; conditions: 0.5 h
Outline: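 Ratio of HDAC6 IC₅₀ to HDAC1 IC₅₀, taken as selectivity for class I HDAC1 over class II HDAC6. Both enzyme assays were run in the presence of 0.1 mM DTT.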

[3] = Growth inhibition of human HBC4 cells measured after 48 hrs by sulforhodamine B assay; format: functional
Outline: (§1)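 Panel of 39 human cancer cell lines tested at the Japanese Foundation for Cancer Research. Five concentrations per compound, spanning 10⁻¹¹–10⁻⁷ M, 10⁻¹⁰–10⁻⁶ M or 10⁻⁸–10⁻⁴ M, were used to build dose-response curves. GI₅₀ is the concentration giving 50% growth inhibition relative to control.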

[4] = Growth inhibition of human BSY1 cells measured after 48 hrs by sulforhodamine B assay; format: functional; conditions: BSY-1; outline: as §1
[5] = Growth inhibition of human HBC5 cells measured after 48 hrs by sulforhodamine B assay; format: functional; outline: as §1
MCF7 = experiment: Growth inhibition of human MCF7 cells measured after 48 hrs by sulforhodamine B assay; format: functional; outline: as §1
MDA-MB-231 = experiment: Growth inhibition of human MDA-MB-231 cells measured after 48 hrs by sulforhodamine B assay; format: functional; outline: as §1
U-251 = experiment: Growth inhibition of human U-251 cells measured after 48 hrs by sulforhodamine B assay; format: functional; outline: as §1
SF-268 = experiment: Growth inhibition of human SF-268 cells measured after 48 hrs by sulforhodamine B assay; format: functional; outline: as §1
SF-295 = experiment: Growth inhibition of human SF-295 cells measured after 48 hrs by sulforhodamine B assay; format: functional; outline: as §1
SF-539 = experiment: Growth inhibition of human SF-539 cells measured after 48 hrs by sulforhodamine B assay; format: functional; outline: as §1
SNB-75 = experiment: Growth inhibition of human SNB-75 cells measured after 48 hrs by sulforhodamine B assay; format: functional; outline: as §1
SNB-78 = experiment: Growth inhibition of human SNB-78 cells measured after 48 hrs by sulforhodamine B assay; format: functional; outline: as §1
HCC 2998 = experiment: Growth inhibition of human HCC 2998 cells measured after 48 hrs by sulforhodamine B assay; format: functional; outline: as §1
KM12 = experiment: Growth inhibition of human KM12 cells measured after 48 hrs by sulforhodamine B assay; format: functional; outline: as §1
HT-29 = experiment: Growth inhibition of human HT-29 cells measured after 48 hrs by sulforhodamine B assay; format: functional; outline: as §1
HCT-15 = experiment: Growth inhibition of human HCT-15 cells measured after 48 hrs by sulforhodamine B assay; format: functional; outline: as §1
HCT-116 = experiment: Growth inhibition of human HCT-116 cells measured after 48 hrs by sulforhodamine B assay; format: functional; outline: as §1
NCI-H23 = experiment: Growth inhibition of human NCI-H23 cells measured after 48 hrs by sulforhodamine B assay; format: functional; outline: as §1
NCI-H226 = experiment: Growth inhibition of human NCI-H226 cells measured after 48 hrs by sulforhodamine B assay; format: functional; outline: as §1
NCI-H522 = experiment: Growth inhibition of human NCI-H522 cells measured after 48 hrs by sulforhodamine B assay; format: functional; outline: as §1
NCI-H460 = experiment: Growth inhibition of human NCI-H460 cells measured after 48 hrs by sulforhodamine B assay; format: functional; outline: as §1
A549 = experiment: Growth inhibition of human A549 cells measured after 48 hrs by sulforhodamine B assay; format: functional; outline: as §1
DMS-273 = experiment: Growth inhibition of human DMS-273 cells measured after 48 hrs by sulforhodamine B assay; format: functional; outline: as §1
DMS-114 = experiment: Growth inhibition of human DMS-114 cells measured after 48 hrs by sulforhodamine B assay; format: functional; outline: as §1
LOX IMVI = experiment: Growth inhibition of human LOX IMVI cells measured after 48 hrs by sulforhodamine B assay; format: functional; outline: as §1
OVCAR-3 = experiment: Growth inhibition of human OVCAR-3 cells measured after 48 hrs by sulforhodamine B assay; format: functional; outline: as §1
OVCAR-4 = experiment: Growth inhibition of human OVCAR-4 cells measured after 48 hrs by sulforhodamine B assay; format: functional; outline: as §1
OVCAR-5 = experiment: Growth inhibition of human OVCAR-5 cells measured after 48 hrs by sulforhodamine B assay; format: functional; outline: as §1
OVCAR-8 = experiment: Growth inhibition of human OVCAR-8 cells measured after 48 hrs by sulforhodamine B assay; format: functional; outline: as §1
SK-OV-3 = experiment: Growth inhibition of human SK-OV-3 cells measured after 48 hrs by sulforhodamine B assay; format: functional; outline: as §1
RXF 631 = experiment: Growth inhibition of human RXF 631 cells measured after 48 hrs by sulforhodamine B assay; format: functional; outline: as §1
ACHN = experiment: Growth inhibition of human ACHN cells measured after 48 hrs by sulforhodamine B assay; format: functional; outline: as §1
St-4 = experiment: Growth inhibition of human St-4 cells measured after 48 hrs by sulforhodamine B assay; format: functional; outline: as §1
MKN-1 = experiment: Growth inhibition of human MKN-1 cells measured after 48 hrs by sulforhodamine B assay; format: functional; outline: as §1
MKN-7 = experiment: Growth inhibition of human MKN-7 cells measured after 48 hrs by sulforhodamine B assay; format: functional; outline: as §1
MKN-28 = experiment: Growth inhibition of human MKN-28 cells measured after 48 hrs by sulforhodamine B assay; format: functional; outline: as §1
MKN-45 = experiment: Growth inhibition of human MKN-45 cells measured after 48 hrs by sulforhodamine B assay; format: functional; outline: as §1
MKN-74 = experiment: Growth inhibition of human MKN-74 cells measured after 48 hrs by sulforhodamine B assay; format: functional; outline: as §1
DU-145 = experiment: Growth inhibition of human DU-145 cells measured after 48 hrs by sulforhodamine B assay; format: functional; outline: as §1
PC-3 = experiment: Growth inhibition of human PC-3 cells measured after 48 hrs by sulforhodamine B assay; format: functional; outline: as §1

For `CC(C)C[C@H]1NC(=O)[C@H]2CSSCC/C=C/[C@H](CC(=O)N[C@H](C(C)C)C(=O)N2)OC(=O)CNC1=O`, the pIC50 (Histone deacetylase 1) was 9.02, the pIC50 [1] was 5.07 and the “Ratio IC50” value [2] was 8804. For the same compound, the GI50 [3] was 70 nM, the GI50 [4] was 69 nM and the GI50 [5] was 270 nM. It also gave a GI50 (MCF7) of 52 nM, a GI50 (MDA-MB-231) of 39 nM and a GI50 (U-251) of 10 nM. For the same compound, the GI50 (SF-268) was 11 nM, the GI50 (SF-295) was 1100 nM and the GI50 (SF-539) was 57 nM. For the same compound, the GI50 (SNB-75) was 43 nM, the GI50 (SNB-78) was 30 nM and the GI50 (HCC 2998) was 27 nM. The GI50 (KM12) was 33 nM, the GI50 (HT-29) was 33 nM and the GI50 (HCT-15) was 590 nM. The GI50 (HCT-116) was 22 nM, the GI50 (NCI-H23) was 39 nM and the GI50 (NCI-H226) was 59 nM. The GI50 (NCI-H522) was 10 nM, the GI50 (NCI-H460) was 39 nM and the GI50 (A549) was 23 nM. The GI50 (DMS-273) was 74 nM, the GI50 (DMS-114) was 36 nM and the GI50 (LOX IMVI) was 23 nM. It also gave a GI50 (OVCAR-3) of 40 nM, a GI50 (OVCAR-4) of 87 nM and a GI50 (OVCAR-5) of 31 nM. The GI50 (OVCAR-8) was 42 nM, the GI50 (SK-OV-3) was 23 nM and the GI50 (RXF 631) was 68 nM. It also gave a GI50 (ACHN) of 200 nM, a GI50 (St-4) of 230 nM and a GI50 (MKN-1) of 21 nM. It also gave a GI50 (MKN-7) of 280 nM, a GI50 (MKN-28) of 270 nM and a GI50 (MKN-45) of 240 nM. For the same compound, the GI50 (MKN-74) was 44 nM, the GI50 (DU-145) was 37 nM and the GI50 (PC-3) was 69 nM.

With `CC(C)[C@H]1NC(=O)C[C@H]2/C=C/CCSSC[C@@H](NC1=O)C(=O)N[C@@H](Cc1ccccc1)C(=O)NCC(=O)O2` the pIC50 (Histone deacetylase 1) was 7.39, the pIC50 [1] was 6.45 and the “Ratio IC50” value [2] was 9. It also gave a GI50 [3] of 690 nM, a GI50 [4] of 1300 nM and a GI50 [5] of 1900 nM. For the same compound, the GI50 (MCF7) was 1900 nM, the GI50 (MDA-MB-231) was 1200 nM and the GI50 (U-251) was 1500 nM. For the same compound, the GI50 (SF-268) was 220 nM, the GI50 (SF-295) was 1800 nM and the GI50 (SF-539) was 860 nM. It also gave a GI50 (SNB-75) of 1300 nM, a GI50 (SNB-78) of 540 nM and a GI50 (HCC 2998) of 1100 nM. It also gave a GI50 (KM12) of 740 nM, a GI50 (HT-29) of 570 nM and a GI50 (HCT-15) of 26000 nM. The GI50 (HCT-116) was 250 nM, the GI50 (NCI-H23) was 1100 nM and the GI50 (NCI-H226) was 1200 nM. For the same compound, the GI50 (NCI-H522) was 200 nM, the GI50 (NCI-H460) was 1100 nM and the GI50 (A549) was 880 nM. For the same compound, the GI50 (DMS-273) was 1500 nM, the GI50 (DMS-114) was 620 nM and the GI50 (LOX IMVI) was 160 nM. The GI50 (OVCAR-3) was 1100 nM, the GI50 (OVCAR-4) was 1900 nM and the GI50 (OVCAR-5) was 1400 nM. The GI50 (OVCAR-8) was 1400 nM, the GI50 (SK-OV-3) was 1200 nM and the GI50 (RXF 631) was 1800 nM. It also gave a GI50 (ACHN) of 11000 nM, a GI50 (St-4) of 2000 nM and a GI50 (MKN-1) of 290 nM. For the same compound, the GI50 (MKN-7) was 1900 nM, the GI50 (MKN-28) was 2100 nM and the GI50 (MKN-45) was 1800 nM. For the same compound, the GI50 (MKN-74) was 500 nM, the GI50 (DU-145) was 590 nM and the GI50 (PC-3) was 1100 nM.
